Most compounds without a hit are left out; they make up all but 2.9% or so of the library.
Wee1 degr inh = blocks degradation of human Wee1 kinase; reporter increase, % at 5 µM; HeLa Luc-Wee1K328M stability, luciferase luminescence; 100% = proteasome inhibitor MG132 effect; P30291; 220,000 tested, 1.2% active;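 active means activation above the mean of all tested compounds plus 3 SD, set per screening run, cut at about 8.8% in these data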;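 further: cells exposed to compound for 20 h before luminescence read; 0% = DMSO alone and 100% = MG132 at 30 µM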
Target sequence (P30291 whole entry K328M): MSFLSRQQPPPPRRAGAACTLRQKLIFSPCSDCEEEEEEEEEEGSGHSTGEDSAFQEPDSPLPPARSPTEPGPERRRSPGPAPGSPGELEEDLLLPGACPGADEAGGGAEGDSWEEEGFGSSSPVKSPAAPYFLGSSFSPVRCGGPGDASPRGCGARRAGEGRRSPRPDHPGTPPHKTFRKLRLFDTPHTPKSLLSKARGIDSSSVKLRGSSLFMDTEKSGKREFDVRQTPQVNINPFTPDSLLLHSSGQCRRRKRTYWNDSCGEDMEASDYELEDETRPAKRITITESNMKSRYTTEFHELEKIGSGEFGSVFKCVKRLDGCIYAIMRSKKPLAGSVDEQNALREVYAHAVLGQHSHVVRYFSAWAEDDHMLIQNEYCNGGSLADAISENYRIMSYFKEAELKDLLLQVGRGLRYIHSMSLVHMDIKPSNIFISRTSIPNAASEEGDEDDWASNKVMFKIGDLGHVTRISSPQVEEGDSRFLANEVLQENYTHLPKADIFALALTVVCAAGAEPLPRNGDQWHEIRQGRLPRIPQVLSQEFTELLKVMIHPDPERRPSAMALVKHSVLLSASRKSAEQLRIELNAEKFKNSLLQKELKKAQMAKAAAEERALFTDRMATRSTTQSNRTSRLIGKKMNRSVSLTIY
b-catenin transl = modulators of beta-catenin nuclear translocation; HeLa beta-catenin nuclear translocation, immunofluorescence imaging; 190,000 tested, 0.3% active; nuclear translocation activity, % at 5 µM;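 active means nuclear translocation activity above 50% at 5 µM, with a well cell count of 50 or more; inconclusive means wells under 50 cells across six images, flagged as toxic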;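 further: per-cell ratio of nuclear to cytoplasmic median beta-catenin stain intensity; plate controls were DMSO negative control for no effect and GSK-3 inhibitor IX positive control for full effect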
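Test system: human HeLa cells, endogenous beta-catenin. Times: 24 h compound exposure, 37°C. Measured by: beta-catenin immunofluorescence imaging with DAPI.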
Ins promoter up = MIN6 insulin promoter up-regulation; 190,000 tested, 0.3% active; z-score at 5 µM; MIN6 insulin promoter-GFP reporter, high-content imaging; hits give high values; AID 1625;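 active means z-score above 3 at 5 µM with at least 500 cells counted in the well; inconclusive means wells under 500 cells, flagged as cytotoxic or low count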
Autophagy mod = modulators of autophagy; MEF GFP-LC3 puncta imaging; test concentration mostly 10 µM; calls only at 10 µM (by protocol); 190,000 tested, 0.98% active;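 active means percentage of spot-positive cells more than 3 SD above its plate mean, without a fluorescence outlier flag or 80% toxicity; inconclusive means no clear call, values can overlap the other calls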;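 further: spot-positive cell cutoff set from DMSO-treated cells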
MT stabilizer = microtubule stabilizers in HeLa cells. HeLa tubulin immunostaining HCS, 24 h; share of cells brighter than vehicle mean+2SD. % tubulin-high responders, % at 10 µM. 200,000 tested, 0.83% active. AID 2205;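 active means plate Z-score above 3 for both tubulin-high and condensed-nucleus cell shares, with cell loss under 80%, at 10 µM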;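 further: anti alpha tubulin signal scored within the nucleus-defined area of each cell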
* = called active by the depositor; i = inactive; ? = inconclusive; · = no result given; + = active, no number.

SMILES	Wee1 degr inh	b-catenin transl	Ins promoter up	Autophagy mod	MT stabilizer
C[C@H]1CC[C@@]2(O[C@H](CCO)C[C@@H](O)[C@@H]2O)O1	9.4*	-2	1.1	i	3
COc1ccc(S(=O)(=O)N(CC(=O)N/N=C/c2cccs2)c2cc(C)cc(C)c2)cc1OC	0	-1	0.18	i	3
C=CCCC1(C)C(=O)N(c2ccccc2)c2ccccc21 (stereo not given)	3	·	0.36	i	19*
C=CCNC(=S)N1CCN(C2CCCCC2)CC1	1	1	-1.2	·	·
CCCCCc1ccc(OCCCC[n+]2ccc(C)cc2)c(CCCCC)c1	-1	0	?	i	·
CCOc1ccc2c(c1)C(c1ccc(C)cc1)=NNC(c1ccc(OC)cc1)=N2	6	-4	-0.32	i	5
CCc1nnc(NC(=O)C2c3ccccc3Oc3ccccc32)s1	3	-3	·	i	4
Cc1ccc(N=C2NC(=O)/C(=C\c3ccsc3)S2)c(C)c1	5	-4	1.1	i	3
C=CCOc1ccccc1CNCCNC(=O)c1nonc1N	-2	1	0.12	+	2
Cc1cc(C(=O)CSc2cccc[n+]2[O-])c(C)n1-c1ccccc1	1	1	-0.22	i	2
CCOC(=O)Nc1c(C(=O)OC)[nH]c2cc(OC)ccc12	2	4	-0.01	i	36*
Cc1ccc(Nc2nc(N)c([N+](=O)[O-])c(NCc3ccco3)n2)cc1C	3	5	-1.8	i	6
CC(C)(C)c1ccc(C(=O)N2CCCC2)s1	-2	-1	-0.61	·	·
CCOc1ccc(Oc2ccc(C(F)(F)F)cc2N)cc1	0	1	-0.19	i	3
CCN(CC)CC(C)CNC(=O)CN1C(=O)CSc2ccc(S(=O)(=O)N3CCOCC3)cc21 (stereo not given)	0	-6	-0.09	i	2
CCOc1ccccc1C(=O)N1CCN=C1SC	-2	·	?	i	2
CC(C)c1ccc(/C=N/NC(=O)c2ccccc2Cl)cc1	8.9*	-1	0.13	i	23*
Oc1ccccc1OCc1nc2ccccc2s1	-1	1	·	i	4
CCN1C/C(=C/c2ccc(OC)c(O)c2)C(=O)/C(=C/c2ccc(OC)c(O)c2)C1	0	47	?	+	55
S=C(NCCc1ccccc1)Nc1ccc(Br)cc1	0	-1	·	i	3
COc1ccc2c(c1)c(=O)c(C(=O)c1ccccc1)cn2Cc1ccc(C)cc1	3	5	0.15	i	22*
COC(=O)C1=C(C)NC2=C(C(=O)CC(c3cccs3)C2)C1c1ccsc1 (stereo not given)	1	-3	0.68	i	26*
CCOc1ccc(NC(=O)c2cc3c(C)nc4ccccc4c3o2)cc1	1	126*	-0.7	·	17*
C/C(CC(=O)N1CCCC1)=N\NC(=O)c1cc2ccccc2cc1O	12*	0	0.62	·	·
Cc1cccc(NC(=O)COC(=O)c2cc3ccccc3oc2=O)c1	8.9*	0	-0.6	i	0
SMILES	Wee1 degr inh	b-catenin transl	Ins promoter up	Autophagy mod	MT stabilizer
CC(C)(C)c1ccc(C(=O)N/N=C/c2ccc(OCCCF)cc2)cc1	1	5	-2.6	i	1
O=C(Nc1ccc(Cl)c(Cl)c1)Nc1cc(C(=O)NC2CC2)ccc1Cl	-1	0	-0.05	i	2
Oc1ccccc1CNc1ccc2c(c1)OCCO2	0	1	-0.14	i	2
Cc1ccc(NC(=O)c2ccc(NCc3ccco3)c([N+](=O)[O-])c2)cc1Cl	1	3	-0.1	+	2
O=C1NC(=O)/C(=C\c2ccc(O)cc2O)S1	0	3	-0.12	i	3
O=C(Nc1ccc(Br)cc1Cl)NC1CC1	-3	2	0.23	i	3
COc1ccc2nc3ccccc3nc2c1N	9.0*	0	-0.11	·	·
CCOC(=O)c1c(C)nc2sc(C(=O)Nc3ccc(C(C)=O)cc3)c(N)c2c1-c1ccc(OC)cc1	-1	15	·	i	31
COc1ccc(CC(=O)n2nc(-c3ccc(Cl)cc3)nc2NCc2ccco2)cc1	1	-4	0.04	i	28*
CCOC(=O)c1c(NC(=O)CSc2nnc(C)o2)sc(C)c1C	9.8*	0	0.42	·	·
CCCC1=Nc2cc(C(=O)NCCCOC(C)C)ccc2Sc2ccccc21	3	72*	-0.55	i	22*
COc1ccc2nc(SCC(=O)N3CCN(c4ccccc4F)CC3)c(C#N)cc2c1	0	·	·	i	2
CS(=O)(=O)N(CC(=O)N1CCCC1)Cc1ccc(Cl)cc1	1	-3	-1.5	i	4
C/C(=C\C(=O)c1ccc(Cl)cc1)Nc1ccc(N2CCOCC2)cc1	0	·	0.41	+	1
Cc1cc(C(F)(F)F)c(C#N)c(SCC(=O)Nc2nc3ccccc3s2)n1	-1	4	1.8	+	2
N#Cc1ccccc1Cn1c(=O)n(-c2ccc(CC(=O)NCc3ccco3)cc2)c(=O)c2sccc21	-2	-3	1.4	i	1
CN(Cc1cn[nH]c1-c1cc2ccccc2o1)CC1CCOCC1	-2	0	-0.2	i	4
COc1ccc(C(=O)N2CCN(c3cccc(Cl)c3)CC2)c(OC)c1	1	·	-0.02	i	44*
Cc1ccc2[nH]c(=O)c(CN(Cc3ccco3)C(=O)c3ccncc3)cc2c1	2	-3	-0.33	i	14*
O=C(CSc1nnc(-c2ccc(F)cc2)c2ccccc12)NCC1CCCO1 (stereo not given)	2	1	-0.17	i	3
O=C(CN1C(=O)NC2(CCCCC2)C1=O)N1CCN(S(=O)(=O)c2ccccc2)CC1	1	-3	-0.43	i	4
Cc1cc(=O)[nH]c(SCC(=O)N(CCC#N)c2ccccc2)c1C#N	0	-4	-0.29	i	4
O=c1[nH]c(CN2CCN(c3ccccc3O)CC2)nc2scc(-c3ccccc3Cl)c12	1	0	-0.75	·	·
CCOC(=O)c1cc(C)nc(Sc2ccc(C)cc2)c1C#N	0	-1	0.11	·	·
O=C(CSc1nnc(-c2ccc(F)cc2)o1)NC1CCCCC1	10*	0	0.17	i	2
COc1ccccc1-c1nnc2sc(-c3cc4ccccc4o3)nn12	8	94*	-0.19	i	44
CNNC(=S)NC1CC2CC1C1C=CCC21 (stereo not given)	1	-2	-0.35	·	·
CSc1nc2ccccc2cc1/C=C(\C#N)c1ccccc1	-2	1	0.13	i	36*

Bioassay records deposited in PubChem BioAssay by several laboratories.
